# Screening data: PubChem, several laboratories
# An excerpt weighted towards active compounds, which were near 4.7% of everything screened.
# Cl transport mod – modulators of human KCC2 chloride dependent transport; 190,000 tested, 2.2% active; KCC2 cells, thallium flux FluoZin-2 fluorescence; Q9H2X9; B-score of Tl+ flux slope (higher = more flux/activation; lower = inhibition) at 10 µM; AID 1456;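 active = thallium flux slope and its plate-corrected score both differing from the plate sample mean at a set confidence after two filtering rounds, in either direction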;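 also: slope of fluorescence scaled to starting intensity during 10 to 20 s after thallium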
# MrgX1 agonist – agonists of human MrgX1 receptor | Q96LB2 | MrgX1-HEK293 cells, Fluo-4 calcium fluorescence, agonist mode; hits give high values | B-score at 10 µM | 310,000 tested, 0.44% active | AID 588627;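 active = calcium response B-score plate-corrected fluorescence ratio at least 3 library SD, with starting fluorescence B-score inside 5 SD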
# Target sequence (Q96LB2 whole entry, looked up): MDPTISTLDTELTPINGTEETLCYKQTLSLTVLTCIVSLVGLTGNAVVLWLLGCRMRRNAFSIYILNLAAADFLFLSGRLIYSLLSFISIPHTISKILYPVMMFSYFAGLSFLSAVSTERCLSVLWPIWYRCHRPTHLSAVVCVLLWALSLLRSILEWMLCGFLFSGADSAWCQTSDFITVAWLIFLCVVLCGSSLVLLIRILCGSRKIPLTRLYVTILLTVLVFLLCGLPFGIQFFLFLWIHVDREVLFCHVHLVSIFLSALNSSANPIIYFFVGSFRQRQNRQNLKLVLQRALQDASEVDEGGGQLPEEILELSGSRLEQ
#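 times = overnight plating, then 30 min 37 °C plus 30 min room-temperature dye loading | assay system = stable human MrgX1 HEK293 cell line | input = fifteen thousand cells per well | signal = kinetic calcium dye fluorescence, Fluo-4 NW | dosing = compound delivered in addition one of three | read-out = B-scored fluorescence response ratio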
# RGS4 pot – potentiators or activators of RGS4; HEK293 M3R/inducible RGS4, carbachol calcium flux Fluo4; hits give low values; B-score at 10 µM; 310,000 tested, 0.92% active;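 active = B-score of the integrated calcium signal more than 4 SD below the library mean, with starting fluorescence not abnormally high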;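 also: negative B-score means reduced calcium response which marks RGS4 activation or potentiation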
#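 test system = M3R-expressing HEK293 line, RGS4 induced by doxycycline | probe or stimulus = carbachol at ECmax as muscarinic agonist stimulus | timing = dye loading 30 min 37 °C, buffer rest 30 min RT | signal = calcium dye Fluo4 fluorescence | evaluation = B score from integrated fluorescence ratio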
# MrgX1 antag – human MrgX1 receptor antagonism, primary screen; B-score at 10 µM; MRGX1-HEK293 calcium flux, Fluo-4, BAM8-22 antagonism; hits give low values; 310,000 tested, 1.3% active; Q96LB2;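 active = calcium-response B-score plate-corrected more than 3 library SD below zero, starting fluorescence within 5 deviations, no agonist response on first addition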;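 also: peak minus trough fluorescence over baseline after final BAM8-22 challenge near maximal dose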
# MrgX1 PAM – allosterically activates human MrgX1 receptor signaling; Q96LB2; MrgX1-HEK293, Fluo-4 calcium flux, FDSS; hits give high values; B-score at 10 µM; 310,000 tested, 0.63% active; AID 588675;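 active = plate-corrected calcium response at least 3 library SD above typical, normal starting fluorescence, not activating the receptor alone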;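 also: compound read alongside a low EC10 to EC30 dose of BAM8-22 agonist; peak minus trough fluorescence over baseline measured at the second addition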
# RGS4 inh – human RGS4 inhibition. 310,000 tested, 0.45% active. B-score at 10 µM. HEK293 M3R/RGS4 inducible, Fluo-4 calcium flux; hits give high values; triggered by carbachol at its EC20;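 active = B-score, a plate-corrected calcium signal, over three deviations above library mean, with baseline fluorescence within five deviations of library mean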;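 also: RGS4 expression induced by doxycycline in cells with stable M3 receptor; B-score is computed from the integrated fluorescence ratio over baseline after carbachol; higher B-score means a larger calcium signal and so more RGS4 inhibition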
# Target sequence (P49798 whole entry, looked up): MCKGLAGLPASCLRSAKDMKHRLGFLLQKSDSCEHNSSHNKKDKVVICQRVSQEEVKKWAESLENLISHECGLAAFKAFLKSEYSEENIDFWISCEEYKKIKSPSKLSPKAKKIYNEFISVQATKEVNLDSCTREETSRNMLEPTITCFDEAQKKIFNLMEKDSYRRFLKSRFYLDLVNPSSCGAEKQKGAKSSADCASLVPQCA
# RGS4 block valid – validation of RGS4 inhibitors; shares compounds with RGS4 inh; HEK293 M3R/RGS4, carbachol calcium Fluo-4 fluorescence; carbachol added at its EC20; 0 = buffer wells, 100 = carbachol control; calcium response, % at 10 µM; 1,700 tested, 65% active; AID 492999;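 active = duplicate-averaged calcium response above the buffer-only control mean plus 5 SD of those controls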;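 also: integrated fluorescence ratio F max minus min over baseline F0; higher response in RGS4-induced cells means RGS4 inhibition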
# RGS4 uninduced – counter-screen for RGS4 inhibitors: effect in non-induced cells. HEK293 M3R non-induced, carbachol calcium Fluo-4; submaximal (EC20) carbachol stimulus; buffer wells 0%, carbachol control wells 100%. activity (percent), % at 10 µM. 1,900 tested, 20% active. shares compounds with RGS4 inh; call rule not given here;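 also: RGS4 induction absent so cells express M3R without RGS4; higher means more calcium signal and flags a non-specific hit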
# RGS4 inh ctr2 – second counter-screen for RGS4 inhibitors: non-induced cells without carbachol; shares compounds with RGS4 inh; calcium response (agonist-mode artifact), % at 10 µM; AID 493001; HEK293 M3R/RGS4 non-induced, Fluo-4 calcium, no carbachol; normalised: buffer wells 0%, carbachol wells 100%; 1,900 tested, 22% active;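 active = duplicate-averaged calcium rise in uninduced cells above buffer wells' mean plus 5 SD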
# * = called active by the depositor; i = inactive; x = no result given.
SMILES,Cl transport mod,MrgX1 agonist,RGS4 pot,MrgX1 antag,MrgX1 PAM,RGS4 inh,RGS4 block valid,RGS4 uninduced,RGS4 inh ctr2
O=C(Nc1ccc(Oc2ccc(NC(=O)C3CCCO3)cc2)cc1)C1CCCO1 (centres undefined),-1,i,i,i,i,i,x,x,x
O=C(Nc1ccccc1)C(Cl)C(=O)c1ccccc1 (centres undefined),x,i,i,i,i,9.1*,30%*,38%*,i
C[C@H]1CN=C(Nc2ccccc2)N1CCc1ccccc1,x,i,x,i,i,x,x,x,x
CCCCSc1nc2c(c(=O)[nH]c(=O)n2C)n1CCc1ccccc1,x,i,i,i,i,i,x,x,x
O=c1[nH]c(=O)n(C2CCCCCC2)c(O)c1C=NCc1ccc(F)cc1,-1,i,i,i,i,i,x,x,x
CSC1=NSC2=NC(=O)/C(=C/c3coc4ccc(O)cc4c3=O)C(=N)N12,i,i,i,i,i,i,x,x,x
CSc1c(C#N)c(N)c(C#N)c2c1COC(C)(C)C2,-0.8,i,i,i,i,5.8*,5.5%*,i,i
O=C(NC1CCCN(Cc2ccc(Cl)cc2)C1)c1c(F)ccc(F)c1F (centres undefined),x,i,i,i,i,i,x,x,x
Cc1ccc(NC(=O)CSc2nc(N)cc(N)n2)cc1S(=O)(=O)N1CCOCC1,0.32,i,i,i,i,i,x,x,x
Cc1[nH]n(-c2ccccc2)c(=O)c1C(C[N+](=O)[O-])c1ccc(Br)cc1 (centres undefined),-2.1,i,i,i,6.8*,8.4*,32%*,51%*,28%*
O=[N+]([O-])/C=C/c1cn(Cc2ccccc2)c2ccccc12,0.097,i,i,i,i,16*,35%*,i,88%*
CC(=O)N1CCc2cc(S(=O)(=O)NC(C(=O)NC(C)c3ccccc3)C(C)C)ccc21 (centres undefined),x,i,i,i,i,i,i,i,i
O=C(O)CCC(=O)NNC(=O)COc1ccc(Cl)cc1Cl,-0.14,i,i,i,i,i,x,x,x
COc1ccccc1CNC(=O)CNC(=O)c1ccc(Br)o1,x,i,i,i,i,i,x,x,x
CCOc1ccc(/C=c2\sc3nc(-c4ccco4)nn3c2=O)cc1OCC,x,i,i,i,i,6*,8.5%*,i,133%*
O=C(NCC(c1ccco1)N1CCCC1)c1ccc(Cl)cc1 (centres undefined),-0.64,i,i,i,i,i,x,x,x
COc1ccc(-c2csc(NC(=O)c3ccco3)n2)cc1,-0.47,i,i,i,i,i,i,i,i
Cc1ccccc1CN1CCN(CC(=O)NC(C)c2ccccc2)CC1 (centres undefined),x,i,i,i,i,i,x,x,x
O=C(Nc1cccc(Cl)c1)Nc1nnc(CC2=CCCCC2)s1,-0.51,i,i,i,i,10*,5.5%*,i,i
Cc1ccc2cc(/C=C/C(=O)c3ccco3)c(Cl)nc2c1,1.1,i,i,i,i,6*,i,39%*,i
CCc1ccc(N2CC(C(=O)N/N=C/c3cc([N+](=O)[O-])ccc3O)CC2=O)cc1 (centres undefined),-2,i,i,i,i,i,x,57%*,i
CN(Cc1ccccc1)C(=O)c1cccc(NC(=O)c2ccco2)c1,-1,i,i,i,i,i,x,x,x
Cc1cccc(Nc2nc(N)c([N+](=O)[O-])c(NCc3ccco3)n2)c1,-0.95,i,i,i,i,i,i,i,i
COc1cccc(C(C[N+](=O)[O-])c2c(C)[nH]n(-c3ccccc3)c2=O)c1 (centres undefined),x,50*,i,i,i,15*,6.0%*,i,10%*
COc1cccc(C(=O)O/N=C(\N)Cc2ccc(Cl)cc2)c1,-0.83,i,i,i,i,8.8*,7.5%*,i,i
SMILES,Cl transport mod,MrgX1 agonist,RGS4 pot,MrgX1 antag,MrgX1 PAM,RGS4 inh,RGS4 block valid,RGS4 uninduced,RGS4 inh ctr2
CC(NCC(O)COCCC12CC3CC(CC(C3)C1)C2)c1ccccc1 (centres undefined),1,i,i,i,i,4.7*,i,i,24%*
N#C/C(=C/c1ccc([N+](=O)[O-])cc1)C(N)=O,0.4,i,i,i,i,6.4*,36%*,36%*,15%*
Cc1ccc(SCc2[nH]nc3c2C2(C(=O)Nc4ccc([N+](=O)[O-])cc42)C(C#N)=C(N)O3)cc1 (centres undefined),x,i,i,i,i,6.1*,i,i,i
Cc1c(Cl)ccc2sc(NC(=O)C3CC3)nc12,x,i,i,i,i,6.2*,8.0%*,i,i
Cc1ccc2nc(NNC(=O)c3ccc(S(=O)(=O)N4CCc5ccccc5C4)cc3)sc2c1,-0.67,i,i,i,i,i,x,i,i
Cc1ccc(N(CC(=O)N=Nc2c(O)[nH]c3ccccc23)S(C)(=O)=O)c(C)c1,-0.33,i,i,i,i,i,i,i,i
CCCn1c(C(C)Nc2nc(-c3ccc(Cl)c([N+](=O)[O-])c3)cs2)nc2ccccc21 (centres undefined),x,i,i,i,i,8*,16%*,i,i
C/C(=N\NC(=O)c1ccccc1O)c1ccc(NC(=O)Cc2ccccc2)cc1,x,i,i,i,i,i,x,x,x
COc1ccccc1-c1c(-c2ccc(O)cc2O)n[nH]c1C(F)(F)F,-0.8,i,i,i,i,11*,40%*,33%*,i
O=C(CCN1CCN(C(=O)c2ccccc2)CC1)c1ccc(Br)cc1,x,i,i,i,i,6*,i,i,10%*
